The source of these data is ChEMBL document CHEMBL3751842, “Novel triazolothiadiazines act as potent anticancer agents in liver cancer cells through Akt and ASK-1 proteins” (Bioorg Med Chem, 2016).

A word on the pIC50: it is the IC50 on a negative log10 scale, so that one unit is a factor of ten.

The subject of one assay is Mahlavu. Description: Induction of apoptosis in human Mahlavu cells assessed as decrease in cyclin D1 level after 24 to 48 hrs by Western blot analysis. In kind it is functional, cell-based. A digest of the protocol:
(§1)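 Cells were exposed to compound or DMSO control for 24 or 48 h. Lysates were loaded at […] protein per lane and immunoblotted with antibodies diluted 1:100 to 1:500 in 5% BSA-TBS-T. Targets were p-Akt (Ser473), Akt, p-GSK3-α/β (Ser21/9), GSK3-α/β, SAPK/JNK, p-SAPK/JNK (Thr183/Tyr185), PARP, p-β-catenin, β-catenin, cyclin D1, p-ASK1 (S83) and p-ASK1 (S966). Actin served as the loading control.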
(Immunoblotting shows a protein as a band on a membrane.)

Assay [1] concerns the target T1, Catenin beta-1 (Homo sapiens) (UniProt P35222).
T1 sequence (whole entry): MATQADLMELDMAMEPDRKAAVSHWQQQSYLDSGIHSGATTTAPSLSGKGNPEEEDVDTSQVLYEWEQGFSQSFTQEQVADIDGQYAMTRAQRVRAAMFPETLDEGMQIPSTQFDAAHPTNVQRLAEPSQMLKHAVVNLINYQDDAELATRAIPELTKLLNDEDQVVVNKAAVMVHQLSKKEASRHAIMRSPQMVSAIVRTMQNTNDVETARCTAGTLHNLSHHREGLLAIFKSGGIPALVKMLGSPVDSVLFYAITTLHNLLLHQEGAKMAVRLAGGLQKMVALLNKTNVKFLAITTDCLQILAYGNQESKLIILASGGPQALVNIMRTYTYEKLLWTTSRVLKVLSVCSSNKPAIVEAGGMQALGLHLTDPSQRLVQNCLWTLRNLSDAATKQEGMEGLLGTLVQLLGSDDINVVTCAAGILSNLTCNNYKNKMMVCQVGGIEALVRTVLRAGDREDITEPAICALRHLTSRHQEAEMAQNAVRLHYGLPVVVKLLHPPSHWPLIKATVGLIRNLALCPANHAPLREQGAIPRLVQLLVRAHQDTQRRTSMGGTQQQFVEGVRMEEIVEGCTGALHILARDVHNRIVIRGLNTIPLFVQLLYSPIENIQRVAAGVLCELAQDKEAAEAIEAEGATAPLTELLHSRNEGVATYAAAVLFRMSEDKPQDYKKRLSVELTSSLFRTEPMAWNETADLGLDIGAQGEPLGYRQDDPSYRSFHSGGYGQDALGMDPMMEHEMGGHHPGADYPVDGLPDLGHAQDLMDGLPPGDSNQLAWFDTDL
Put plainly: Induction of beta-catenin phosphorylation in human HuH7 cells after 24 to 48 hrs by Western blot analysis. In kind it is cell-based. Conditions: Huh-7. A digest of the protocol:
as §1

The test system of assay [2] is Huh-7. Put plainly: Induction of oxidative stress in human HuH7 cells assessed as ROS accumulation at 10 uM after 48 hrs by DCFH-DA staining based fluorescence microscopy. In kind it is functional, cell-based. A digest of the protocol:
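Cells in 6-well dishes were treated with 10 µM compound or DMSO for 48 h. They were washed in PBS and stained for 15 min at 37°C in the dark with DCFH-DA solution (1 mM DCFH-DA, 10 mM glucose, 10 mM HEPES in PBS). After three PBS washes, cells were viewed by fluorescence microscopy. Selenium-deficient serum-free medium culture served as the positive control.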

For assay [3], the system named is Huh-7. Put plainly: Induction of apoptosis in human HuH7 cells assessed as PARP cleavage after 24 to 48 hrs by Western blot analysis. In kind it is functional, cell-based. A digest of the protocol: as §1
The subject of assay [4] is Huh-7. Put plainly: Cytotoxicity against human HuH7 cells assessed as cell impedance at IC25 to IC100 measured every 30 mins for 72 hrs by RT-CES assay. In kind it is functional, cell-based. The settings on record: TDE = time-dependent effect. A digest of the protocol: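 Huh7 cells were seeded at 1000–5000 cells/well on electrode plates. […] Impedance was read as cell index every 10 min for the first 24 h, then every 30 min, over 72 h. Data were normalized to DMSO; inhibition (%) = [1 − (CI treated/CI DMSO)] × 100. Each experiment was run at least three times.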

A short description of assay [5]: Cytotoxicity against human Mahlavu cells assessed as growth inhibition after 72 hrs by sulforhodamine B assay. Conditions: Homo sapiens, Mahlavu, 72 h; read-out: IC50. In kind it is functional, cell-based. In short, it runs like this:
(§2)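 Cells were grown at 37°C, 5% CO2 in DMEM with 10% FBS. They were seeded at 1000–3000 cells/well, grown 24 h, then exposed to compound at 2.5–40 µM for 72 h. Cells were fixed in 10% TCA for 1 h at 4°C, stained with 0.4% SRB in 1% acetic acid for 10 min, and the dye solubilized in 10 mM Tris. Absorbance was read at 515 nm; runs were in triplicate; IC50 was calculated, with fits of R2 0.8–1 accepted.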

For another assay, the system named is HepG2. Description: Cytotoxicity against human HepG2 cells assessed as growth inhibition after 72 hrs by sulforhodamine B assay. In kind it is functional, cell-based. The settings on record: Homo sapiens, HepG2, 72 h; read-out: IC50. A digest of the protocol:
as §2
For orientation: Sulforhodamine B stains cellular protein and so reports cell mass.

pIC50: −log10 of the molar value. Active and inactive are the calls of the source. The rule behind the calls is not given here.

As for `Cc1ccc(C2=Nn3c(nnc3C(C)c3ccc(CC(C)C)cc3)SC2)cc1` (centres undefined), the outcome (with Mahlavu; in assay [1]; with Huh-7 [2]; in the assay on Huh-7 [3]) was Active. Besides, the Activity result in the assay on Huh-7 [4] is “tde”. Further, the pIC50 in assay [5] is 5.07; in the assay on HepG2, 5.14.
Turning to `COc1ccc(C2=Nn3c(nnc3C(C)c3ccc(CC(C)C)cc3)SC2)cc1` (centres undefined), the outcome (with Mahlavu; in assay [1]; in the assay with Huh-7 [2]; in the assay on Huh-7 [3]) was Active. The Activity entry in the assay on Huh-7 [4] was “tde”. In addition, the pIC50 in assay [5] was 4.87; with HepG2, 5.42.
